For series [1], the species on record is Mus musculus. The series is described as follows: Percentage toxicity measured as ataxia. It is filed as organism-based. The following applies: in vivo. In a few lines: (§1)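 Mice (groups of 10) were dosed sc with drug in 0.9% saline and watched for 20 min for overt toxicity (ataxia, convulsions, loss of righting reflex, death) before chloroform exposure.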

Series [2] is described as follows: Percentage toxicity measured as death of mice. It is filed as organism-based. Also on record: concentration or dose not given beside the values. The following applies: mouse, in vivo; read-out: Death.
Series [3] is filed under the species Mus musculus. The series is described as follows: Percentage toxicity measured as loss of righting reflex. It is filed as organism-based. The conditions noted are these: in vivo. In a few lines:
as §1

In series [4] the test system is Mus musculus. Description: Protection against chloroform induced arrhythmias in mice after subcutaneous administration at 100 mg/kg dose. It is filed as functional. The method in brief: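 Groups of 10 unanesthetized mice got sc injection of drug in 0.9% saline. After 20 min observation they were placed one by one in chloroform-vapor-saturated air. When breathing stopped, the thorax was opened and the heart inspected by eye; coordinated ventricular contractions counted as protected.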

Series [5] is filed under the species Mus musculus. The series is described as follows: Percentage toxicity measured as convulsions. The series is classed as organism-based. The following applies: in vivo. The method in brief: as §1

Consider `CCN(CC)C(C)CN1C(=O)CC2(CCCc3ccc(O)cc32)C1=O` (centres undefined), for which the Ataxia in the series filed under Mus musculus [1] is 50%. For the same compound, the mortality in series [2] was 0%. Moreover, the “Loss of righting reflex” value in the series filed under Mus musculus [3] worked out at 0%. In the series on Mus musculus [4], this compound returned a Protection of 60%. The compound also had a Convulsion in the series filed under Mus musculus [5] of 0%.
In the series listed under Mus musculus [1], `CN(CCO)CCN1C(=O)CC2(CCCc3ccccc32)C1=O` (centres undefined) returned an Ataxia of 0%. In addition, the mortality in series [2] worked out at 0%. Besides, the “Loss of righting reflex” value in the series listed under Mus musculus [3] is 0%. Moreover, in the series with Mus musculus [4], the Protection is 30%. The compound also showed a Convulsion in the series listed under Mus musculus [5] of 0%.
Compound `CCN(CC)CCCN1C(=O)CC2(CCCc3cc(OC)ccc32)C1=O` (centres undefined) registered an Ataxia in the series filed under Mus musculus [1] of 100%. In addition, the mortality in series [2] was 0%. Moreover, the “Loss of righting reflex” value in the series listed under Mus musculus [3] came to 0%. The Protection with Mus musculus [4] turned out to be 40%.
The compound `O=C1CC2(CCCc3ccccc32)C(=O)N1CCCN1CCOCC1` (centres undefined) showed an Ataxia in the series filed under Mus musculus [1] of 100%. Besides, in series [2], the mortality is 0%. Besides, the “Loss of righting reflex” value in the series filed under Mus musculus [3] came out at 0%. For the same compound, the Protection in the series with Mus musculus [4] turned out to be 20%. The Convulsion in the series filed under Mus musculus [5] came to 0%.
Consider `CCN(CC)CCCN1C(=O)CC(c2ccccc2)C1=O` (centres undefined), for which, in the series filed under Mus musculus [1], the Ataxia is listed as 0%. Also, in series [2], the mortality was determined as 0%. Besides, the “Loss of righting reflex” value in the series filed under Mus musculus [3] amounted to 0%. This compound also had a Protection in the series on Mus musculus [4] of 30%. The compound also came in with a Convulsion in the series filed under Mus musculus [5] of 0%.
Consider `CN(CCO)CCCCN1C(=O)CC2(CCCc3ccccc32)C1=O` (centres undefined), for which the Ataxia in the series listed under Mus musculus [1] is 0%. Moreover, the mortality in series [2] worked out at 0%. Besides, in the series filed under Mus musculus [3], the “Loss of righting reflex” value was determined as 0%. The same compound registered a Protection with Mus musculus [4] of 10%. This compound displayed a Convulsion in the series listed under Mus musculus [5] of 0%.
In turn, `COCCN(C)CCCN1C(=O)CC2(CCCc3ccccc32)C1=O` (centres undefined) showed an Ataxia in the series listed under Mus musculus [1] of 100%. In addition, the mortality in series [2] was determined as 0%. Besides, the “Loss of righting reflex” value in the series listed under Mus musculus [3] is 100%. In addition, in the series with Mus musculus [4], the Protection amounted to 30%. In the series filed under Mus musculus [5], this compound had a Convulsion of 100%.
In the case of `CCN(CC)C(C)CN1C(=O)CC2(CCCc3ccccc32)C1=O` (centres undefined), the Ataxia in the series listed under Mus musculus [1] turned out to be 100%. For the same compound, the mortality in series [2] stood at 0%. Also, in the series filed under Mus musculus [3], the “Loss of righting reflex” value was 0%. Moreover, the Protection in the series with Mus musculus [4] amounted to 50%. In the series listed under Mus musculus [5], the Convulsion stood at 100%.
For `NCCCCCN1C(=O)CC2(CCCc3ccccc32)C1=O` (centres undefined), in the series listed under Mus musculus [1], the Ataxia came out at 0%. The mortality in series [2] was 0%. Also, the “Loss of righting reflex” value in the series listed under Mus musculus [3] was 0%. Besides, the Protection with Mus musculus [4] came to 20%. The Convulsion in the series filed under Mus musculus [5] is reported as 0%.
On to `COc1ccc2c(c1)CCCC21CC(=O)N(CCN(C)C)C1=O` (centres undefined), for which the Ataxia in the series listed under Mus musculus [1] is 100%. For the same compound, the mortality in series [2] was determined as 0%. The “Loss of righting reflex” value in the series filed under Mus musculus [3] was determined as 0%. Besides, the Protection in the series with Mus musculus [4] amounted to 20%. The Convulsion in the series filed under Mus musculus [5] stood at 0%.
In the series filed under Mus musculus [1], `CN(CCO)CCN1C(=O)CC2(CCc3ccccc3C2)C1=O` (centres undefined) showed an Ataxia of 100%. Besides, the mortality in series [2] is 0%. Besides, the “Loss of righting reflex” value in the series filed under Mus musculus [3] came out at 0%. The same compound yielded a Protection in the series with Mus musculus [4] of 30%. The Convulsion in the series listed under Mus musculus [5] stood at 40%.
On to `CCN(CC)C(C)CCN1C(=O)CC2(CCCc3cc(OC)ccc32)C1=O` (centres undefined), for which the Ataxia in the series listed under Mus musculus [1] is listed as 60%. In addition, the mortality in series [2] worked out at 0%. Also, the “Loss of righting reflex” value in the series listed under Mus musculus [3] is reported as 0%. The compound also yielded a Protection with Mus musculus [4] of 0%. Besides, in the series filed under Mus musculus [5], the Convulsion is given as 0%.
In turn, `CCN(CC)C(C)CCN1C(=O)CC2(CCCc3ccccc32)C1=O` (centres undefined) returned an Ataxia in the series listed under Mus musculus [1] of 100%. For the same compound, in series [2], the mortality came out at 0%. The “Loss of righting reflex” value in the series filed under Mus musculus [3] is reported as 0%. Moreover, the Protection in the series on Mus musculus [4] is 40%. The compound also showed a Convulsion in the series filed under Mus musculus [5] of 0%.
On to `COc1ccc2c(c1)CCCC21CC(=O)N(CCCN(C)C)C1=O` (centres undefined), for which the Ataxia in the series listed under Mus musculus [1] was 100%. Besides, in series [2], the mortality came to 0%. Also, the “Loss of righting reflex” value in the series filed under Mus musculus [3] is reported as 0%. Further, in the series on Mus musculus [4], the Protection is recorded as 0%. The compound also showed a Convulsion in the series listed under Mus musculus [5] of 0%.
Turning to `O=C1NC(=O)C(C2CCc3ccccc3C2)N1` (centres undefined), the Ataxia in the series filed under Mus musculus [1] is 0%. For the same compound, the mortality in series [2] worked out at 0%. Besides, in the series listed under Mus musculus [3], the “Loss of righting reflex” value worked out at 0%. The same compound registered a Protection in the series with Mus musculus [4] of 20%. For the same compound, the Convulsion in the series listed under Mus musculus [5] is 0%.

The record behind these values is ChEMBL document CHEMBL1121715, “New antiarrhythmic agents. 4. 1'-(Aminoalkyl)-1,2,3,4-tetrahydronaphthalene-1-spiro-3'-pyrrolidine-2',5'-dione derivatives” (J Med Chem, 1981).
